Laboratory results from PubChem BioAssay.

assay: LAP4-GFP expression modulators in yeast, confirmation, cell-based, cherry picks, flow cytometry, mother/daughter gates (AID 2271);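 further: ratio of sample to DMSO plate mean so 100% equals DMSO level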; conditions: S. cerevisiae LAP4-GFP strain, 3 h, measured here: daughter cell gate response, at 10 µM, stronger effect = higher value, 100 means same as DMSO control
Procedure, shortened: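 Material: Alexa Fluor 633-labelled Saccharomyces cerevisiae GFP-fusion strain, single-plex | Amount: Yeast cells seeded at OD600 of 0.2 | Buffer or medium: SC growth medium | Schedule: 3 h exposure, 30 °C | Measured by: HT flow cytometry, GFP fluorescence channel | Evaluation: % GFP response vs DMSO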

SMILES | GFP response relative to DMSO [%]
O=C(Nc1ccc(NC(=O)c2cc3ccccc3o2)cc1)c1ccc2c(c1)OCCO2 | 95.9
Cc1ncc2c(n1)-c1cc(F)ccc1SC2 | 89.6
Cc1ccc(S(=O)(=O)Cc2cc(F)c([N+](=O)[O-])cc2[N+](=O)[O-])cc1 | 146
C/C(CC(=O)Nc1cc(C)ccn1)=N\NC(=O)c1cccc(F)c1 | 97.2
CN=C(NC)SC1CC(=O)N(c2ccccc2)C1=O (centres undefined) | 98.7
O=C1/C(=C\c2ccc(O)c(O)c2)SC(=S)N1Cc1ccccc1 | 117
COc1cc(/C=C2\C(=O)N(CCC#N)N=C2C)c(Br)cc1OC(C)C | 145
CCn1c(=O)c(C(=O)Nc2nc3ccccc3[nH]2)c(O)c2ccccc21 | 109
CC1CN(c2nc3ccccn3c(=O)c2/C=C(\C#N)C(N)=O)CC(C)O1 (centres undefined) | 99
CCOC(=O)CSC1=NC(=O)/C(=C\c2ccc(Cl)cc2)S1 | 150
O=C(N/N=C/c1ccccc1Cl)c1cccc(F)c1 | 101
CCN(CC)CCNC(=O)Cn1c(-c2ccccn2)nc2ccccc21 | 98.7
COc1ccc(N2C(=O)C(Cl)=C(Nc3ccccc3OC)C2=O)cc1 | 94.2
COc1ccc(C(=O)/C=C/c2ccccc2C(F)(F)F)cc1 | 99.2
O=C(COc1ccc(F)cc1Cl)Nc1nc(-c2ccccn2)cs1 | 132
COc1ccc(/C=N/NC(=O)C2(C)NC(C)(C)Cc3ccccc32)cc1 (centres undefined) | 97.6
COc1ccc(OC)c(C2CC(c3c(-c4ccccc4)c4cc(Cl)ccc4[nH]c3=O)=NN2S(C)(=O)=O)c1 (centres undefined) | 92.5
Cc1ccc(/C=C/C(=O)N2CC(C)CC(C)C2)o1 (centres undefined) | 107
COc1ccc(CCNC2=C(Cl)C(=O)N(CCc3ccc(OC)c(OC)c3)C2=O)cc1OC | 99.3
O=S1(=O)Nc2c(ccc3cccnc23)-c2ccccc21 | 104

SMILES | GFP response relative to DMSO [%]
O=C(/C=C/c1cc(Br)ccc1O)c1ccco1 | 135
COc1cc(NC(C)=O)ccc1NC(=O)c1cc2ccccc2o1 | 97.2
COc1ccc(CC2=CC(=O)c3ccccc3C2=O)cc1 | 99.3
C=CCn1cc(/C=C/c2cc[n+](C)cc2)c2ccccc21 | 107
C[n+]1ccc(/C=C/c2c[nH]c3ccc(F)cc23)cc1 | 110
CCSc1nnc(NC(=O)c2nc(S(=O)(=O)Cc3ccc(F)cc3)ncc2Cl)s1 | 108
COc1ccc(C2c3c(oc4ccccc4c3=O)C(=O)N2CCN2CCOCC2)cc1OC (centres undefined) | 116
Cc1ccc(C(=O)c2c3ccccc3[n+]([O-])n2CCO)cc1 | 96
CC(=O)Nc1ccc(S(=O)(=O)NC(CC(=O)NCCC2=CCCCC2)C(C)C)cc1 (centres undefined) | 99.2
Cc1ccc(C(=O)NNC(=S)NC(=O)COc2ccccc2)cc1 | 186
Cc1occc1-c1nnc(-c2cc([N+](=O)[O-])cc([N+](=O)[O-])c2)o1 | 126
Cc1ccc(NS(=O)(=O)c2ccc(CCC(=O)N3CCOCC3)cc2)cc1 | 96
O=C1Nc2ccc(Br)cc2/C1=C/C1CC=CCC1 (centres undefined) | 122
CN1CC(=O)NC1=NC(=O)C12CC3CC(CC(C3)C1)C2 | 97.9
O=S(=O)(c1ccc(Oc2ccccc2)cc1)N1CCOCC1 | 95.6
COc1cc(NC(=O)c2oc3ccccc3c2C)ccc1NC(=O)c1ccco1 | 99
CCCN1CCN(C(=O)c2oc3ccccc3c2NC(=O)COc2ccc(OC)cc2)CC1 | 96
COc1cc(/C=C2\N=C(c3ccccc3)OC2=O)ccc1OC(C)=O | 98.2
COc1ccc(NC(=O)/C(Cl)=C(/Cl)S(=O)Cc2ccccc2)cn1 (centres undefined) | 227
